Test results from ChEMBL document CHEMBL5620421, “2,6-Disubstituted 7-(naphthalen-2-ylmethyl)-7H-purines as a new class of potent antitubercular agents inhibiting DprE1” (Eur J Med Chem, 2023).
≈ marks a conversion by molar mass, not a printed value. Calls of active or inactive are those of the source. The rule behind the calls is not given here.

Tests used:
[1] = tested on: Mycobacterium tuberculosis; experiment: Antitubercular activity against Mycobacterium tuberculosis CNCTC My 331/88 (H37Rv) assessed as inhibition of bacterial growth measured after 21 days of incubation by Sulas semisynthetic medium based assay; type: functional; details: 504 h, time 21 day
How it was run: (§1)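 Micromethod MIC in Sula's semisynthetic medium. MIC is the lowest concentration inhibiting >99% of the mycobacterial population. Isoniazid was the standard drug.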

[2] = tested on: Mycobacterium kansasii; experiment: Antitubercular activity against Mycobacterium kansasii CNCTC My 235/80 assessed as inhibition of bacterial growth measured after 7 days of incubation by Sulas semisynthetic medium based assay; type: functional; details: CNCTC My 235/80, 168 h, time 7 day
How it was run: (§2)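 Micromethod in Sula's semisynthetic medium. MIC is the lowest concentration inhibiting >99% of the mycobacterial population. Isoniazid was the standard.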

[3] = tested on: Staphylococcus epidermidis; experiment: Antibacterial activity against Staphylococcus epidermidis C1936 assessed as inhibition of bacterial growth incubated for 24 to 48 hrs by microdilution broth method; type: functional, organism-based; details: time 24-48 hrs
How it was run: (§3)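 Clinical isolates kept at –70 °C and subcultured twice on Mueller-Hinton agar, using the second subculture. Broth microdilution in Mueller-Hinton broth at pH 7.4 with two-fold serial compound dilutions and DMSO ≤1% final. Inoculum was 10 μL of a 1.5 × 10⁸ CFU/mL suspension. Incubated at 36 °C ± 1 °C and read at 24 h and 48 h. MIC taken as 95% growth inhibition.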

[4] = tested on: Pseudomonas aeruginosa; experiment: Antibacterial activity against multidrug-resistant Pseudomonas aeruginosa A1245 assessed as inhibition of bacterial growth incubated for 24 to 48 hrs by microdilution broth method; type: functional, organism-based; details: time 24-48 hrs
How it was run: (§4)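 Clinical isolates, stored at −70 °C, were passaged twice on Mueller-Hinton agar. Broth microdilution in Mueller-Hinton broth, pH 7.4, with twofold serial dilutions. DMSO was at most 1% final. Inoculum 1.5 × 10⁸ CFU/mL suspension. MIC is 95% growth inhibition, read after 24 and 48 h at 36 °C.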

[5] = tested on: Mycobacterium avium; experiment: Antitubercular activity against Mycobacterium avium CNCTC My 330/88 assessed as inhibition of bacterial growth measured after 21 days of incubation by Sulas semisynthetic medium based assay; type: functional; details: CNCTC My 330/88, 504 h, time 21 day
How it was run: (§5)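 M. avium was tested by the micromethod in Sula's semisynthetic medium. Compounds in DMSO at 1000 to 0.5 μmol/L. Incubation at 37 °C, read at 14 and 21 days. MIC is the lowest concentration giving >99% growth inhibition.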

[6] = tested on: Enterococcus faecium; experiment: Antibacterial activity against vancomycin-resistant Enterococcus faecium assessed as inhibition of bacterial growth incubated for 24 to 48 hrs by microdilution broth method; type: functional, organism-based; details: time 24-48 hrs; how it was run: as §4
[7] = tested on: Mycobacterium kansasii; experiment: Antitubercular activity against Mycobacterium kansasii CNCTC My 235/80 assessed as inhibition of bacterial growth measured after 14 days of incubation by Sulas semisynthetic medium based assay; type: functional; details: CNCTC My 235/80, 336 h, time 14 day; how it was run: as §2
[8] = tested on: Mycobacterium tuberculosis; experiment: Antitubercular activity against Mycobacterium tuberculosis CNCTC My 331/88 (H37Rv) assessed as inhibition of bacterial growth measured after 14 days of incubation by Sulas semisynthetic medium based assay; type: functional; details: 336 h, time 14 day; how it was run: as §1
[9] = tested on: Escherichia coli; experiment: Antibacterial activity against Escherichia coli A1235 assessed as inhibition of bacterial growth incubated for 24 to 48 hrs by microdilution broth method; type: functional, organism-based; details: time 24-48 hrs; how it was run: as §3
[10] = tested on: Klebsiella pneumoniae; experiment: Antibacterial activity against ESBL negative Klebsiella pneumoniae C1950 assessed as inhibition of bacterial growth incubated for 24 to 48 hrs by microdilution broth method; type: functional, organism-based; details: time 24-48 hrs; how it was run: as §3
[11] = tested on: Mycobacterium kansasii; experiment: Antitubercular activity against Mycobacterium kansasii CNCTC My 235/80 assessed as inhibition of bacterial growth measured after 21 days of incubation by Sulas semisynthetic medium based assay; type: functional; details: CNCTC My 235/80, 504 h, time 21 day; how it was run: as §2
[12] = tested on: HepG2; experiment: Cytotoxicity against human HepG2 cells incubated for 24 hrs by MTT assay; type: functional, cell-based; details: HepG2, 24 h
How it was run: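 HepG2 cells in DMEM with 10% FBS, seeded at 15 × 10³ cells/well and attached overnight. Exposed for 24 h to serial dilutions prepared from DMSO stocks, final DMSO ≤1%. Then given fresh medium with 0.5 mg/mL MTT for 1 h at 37 °C. Formazan dissolved in DMSO and read at 570 nm. IC50 from 4-parameter nonlinear regression; three independent experiments in triplicate, mean ± SD.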

[13] = Selectivity index, ratio of IC50 for cytotoxicity against human HepG2 cells by MTT assay to MIC99 for antitubercular activity against Mycobacterium tuberculosis CNCTC My 331/88 (H37Rv) assessed as inhibition of bacterial growth measured after 14 days of incubation; type: functional; details: time 14 day
How it was run: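 HepG2 cells, 15 × 10³/well, were attached overnight and exposed 24 h to serial dilutions (DMSO ≤1%). Read by MTT at 0.5 mg/mL for 1 h and 570 nm. IC50 from 4-parameter regression, three independent experiments in triplicate. SI is HepG2 IC50 divided by H37Rv MIC99.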

[14] = tested on: Klebsiella pneumoniae; experiment: Antibacterial activity against ESBL positive Klebsiella pneumoniae C1914 assessed as inhibition of bacterial growth incubated for 24 to 48 hrs by microdilution broth method; type: functional, organism-based; details: time 24-48 hrs; how it was run: as §3
[15] = tested on: Mycobacterium avium; experiment: Antitubercular activity against Mycobacterium avium CNCTC My 330/88 assessed as inhibition of bacterial growth measured after 14 days of incubation by Sulas semisynthetic medium based assay; type: functional; details: CNCTC My 330/88, 336 h, time 14 day; how it was run: as §5
[16] = tested on: Staphylococcus aureus; experiment: Antibacterial activity against Staphylococcus aureus C1947 assessed as inhibition of bacterial growth incubated for 24 to 48 hrs by microdilution broth method; type: functional, organism-based; details: time 24-48 hrs; how it was run: as §3
[17] = tested on: Staphylococcus aureus; experiment: Antibacterial activity against methicilin-resistant Staphylococcus aureus C1923 assessed as inhibition of bacterial growth incubated for 24 to 48 hrs by microdilution broth method; type: functional, organism-based; details: time 24-48 hrs; how it was run: as §4

Row | SMILES | MIC99 [1] | MIC99 [2] | Activity [3] | Activity [4] | MIC99 [5] | Activity [6] | MIC99 [7] | MIC99 [8] | Activity [9] | Activity [10] | MIC99 [11] | IC50 [12] | Selectivity Index [13] | Activity [14] | MIC99 [15] | Activity [16] | Activity [17]
1 | c1ccc2cc(Cn3cnc4nc(N5CCOCC5)nc(NC5CCCCC5)c43)ccc2c1 | 64 µM (≈ 28.3 µg/mL) | 64 µM (≈ 28.3 µg/mL) | inactive | inactive | > 500 µM | inactive | 125 µM (≈ 55.3 µg/mL) | 32 µM (≈ 14.2 µg/mL) | inactive | inactive | 250 µM (≈ 111 µg/mL) | 18.9 µM | 0.59 | inactive | > 500 µM | inactive | inactive
2 | O=c1[nH]c(N2CCOCC2)nc2ncn(Cc3ccc(Cl)c(Cl)c3)c12 | 32 µM (≈ 12.2 µg/mL) | > 500 µM | inactive | inactive | > 500 µM | inactive | > 500 µM | 16 µM (≈ 6.08 µg/mL) | inactive | inactive | > 500 µM | > 125 µM | >7.8 | inactive | > 500 µM | inactive | inactive
3 | CN(c1nc2ncn(Cc3ccc4ccccc4c3)c2c(=O)[nH]1)C1CC1 | 16 µM (≈ 5.53 µg/mL) | 125 µM (≈ 43.2 µg/mL) | inactive | inactive | > 500 µM | inactive | 250 µM (≈ 86.4 µg/mL) | 16 µM (≈ 5.53 µg/mL) | inactive | inactive | 500 µM (≈ 173 µg/mL) | > 125 µM | >7.8 | inactive | > 500 µM | inactive | inactive
4 | CCCCNc1nc(N2CCOCC2)nc2ncn(Cc3ccc4ccccc4c3)c12 | 4 µM (≈ 1.67 µg/mL) | 8 µM (≈ 3.33 µg/mL) | inactive | inactive | 125 µM (≈ 52.1 µg/mL) | inactive | 8 µM (≈ 3.33 µg/mL) | 4 µM (≈ 1.67 µg/mL) | inactive | inactive | 8 µM (≈ 3.33 µg/mL) | 30.8 µM | 7.7 | inactive | 64 µM (≈ 26.7 µg/mL) | inactive | inactive
5 | CCNc1nc(N2CCOCC2)nc2ncn(Cc3ccc4cc(F)ccc4c3)c12 | 8 µM (≈ 3.25 µg/mL) | 16 µM (≈ 6.5 µg/mL) | inactive | inactive | > 500 µM | inactive | 16 µM (≈ 6.5 µg/mL) | 4 µM (≈ 1.63 µg/mL) | inactive | inactive | 16 µM (≈ 6.5 µg/mL) | 40.7 µM | 10.18 | inactive | > 500 µM | inactive | inactive
6 | COCCN(C)c1nc2ncn(Cc3ccc4ccccc4c3)c2c(=O)[nH]1 | > 500 µM | > 500 µM | – | – | > 500 µM | – | > 500 µM | > 500 µM | – | – | > 500 µM | – | – | – | > 500 µM | – | –
7 | O=c1[nH]cnc2ncn(Cc3ccc4ccccc4c3)c12 | > 500 µM | 125 µM (≈ 34.5 µg/mL) | – | – | > 500 µM | – | > 500 µM | > 500 µM | – | – | > 500 µM | – | – | – | > 500 µM | – | –
8 | CCN(CC)c1nc2ncn(Cc3ccc4ccccc4c3)c2c(=O)[nH]1 | > 500 µM | > 500 µM | inactive | inactive | > 500 µM | inactive | > 500 µM | > 500 µM | inactive | inactive | > 500 µM | – | – | inactive | > 500 µM | inactive | inactive
9 | COc1cccc(Cn2cnc3c(=O)[nH]c(N4CCOCC4)nc32)c1 | > 500 µM | > 500 µM | – | – | > 500 µM | – | > 500 µM | > 500 µM | – | – | > 500 µM | – | – | – | > 500 µM | – | –
10 | Oc1nc(N2CCOCC2)nc2ncn(Cc3ccccc3)c12 | > 500 µM | > 500 µM | – | – | > 500 µM | – | > 500 µM | > 500 µM | – | – | > 500 µM | – | – | – | > 500 µM | – | –
11 | O=c1[nH]c(N2CCOCC2)nc2ncn(Cc3ccc(Cl)cc3)c12 | > 500 µM | 125 µM (≈ 43.2 µg/mL) | – | – | > 500 µM | – | 250 µM (≈ 86.4 µg/mL) | > 500 µM | – | – | > 500 µM | – | – | – | > 500 µM | – | –
